Measurements as given in ChEMBL document CHEMBL2331253, “Atropisomeric dihydroanthracenones as inhibitors of multiresistant Staphylococcus aureus” (J Med Chem, 2013).
In brackets after ≈: the same amount, converted by molar mass. Activity calls are given as the source filed them. The rule behind the calls is not given here.

Assays:
Staphylococcus aureus [1] = experiment: Antibacterial activity against amoxicillin, chloramphenicol, ciprofloxacin, clindamycin, erythromycin, fosmidomycin, gentamycin, kanamycin, nitrofurantoin, telithromycin, methicillin-resistant Staphylococcus aureus 25697 assessed as growth inhibition by CLSI broth microdilution method; type: functional
How it was run: (§1)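 MICs determined by CLSI broth microdilution in Mueller–Hinton broth. Inoculum was prepared by direct colony suspension, at 5 × 10^5 CFU/mL.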

BALB/3T3 = experiment: Cytotoxicity against mouse BALB/3T3 cells assessed as growth inhibition after 48 hrs by Alamar blue assay; type: cell-based; details: BALB/3T3, 48 h
How it was run: (§2)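 THP-1 cells were kept in RPMI-1640 with 10% FCS. BALB/3T3 cells were kept in DMEM with 10% FCS. Cells were plated at 10^4 per well without antibiotics and exposed to 0.016−32 μg/mL (final, 0.32% DMSO) for 48 h at 37 °C, 5% CO2. AlamarBlue was added for 24 h more. Fluorescence (ex 560/em 600 nm) was expressed relative to untreated cells.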

Staphylococcus aureus [2] = experiment: Antibacterial activity against ceftazidime, clarithromycin, ciprofloxacin, clindamycin, doxycycline, erythromycin, methicillin, moxifloxacin, kanamycin, telithromycin, rifampicin, methicillin-resistant, vancomycin-intermediate Staphylococcus aureus subsp. aureus Mu50 assessed as concentration required for partial growth inhibition by CLSI broth microdilution method; type: functional
THP-1 = experiment: Cytotoxicity against human THP1 cells assessed as growth inhibition after 48 hrs by Alamar blue assay; type: cell-based; details: THP-1, 48 h; how it was run: as §2
Escherichia coli [3] = experiment: Antibacterial activity against Escherichia coli ATCC 25922 assessed as growth inhibition by CLSI broth microdilution method; type: functional
Bacillus subtilis [4] = experiment: Induction of recA promoter in Bacillus subtilis YB3001 using 4-methylumbelliferyl beta D-galactopyranoside as substrate incubated for 3 hrs prior to substrate addition measured after 1 hr by beta galactosidase reporter gene assay relative to control; type: functional
How it was run: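 recA–β-galactosidase reporter in B. subtilis YB3001. Twofold compound dilutions in lysogeny broth were inoculated with mid-exponential cells and incubated 3 h at 37 °C, then frozen at −20 °C overnight. Cells were lysed with lysozyme (30 min, 37 °C) and Triton X-100. MUG was added and incubated 1 h at 25 °C. Fluorescence read at ex 360/em 450 nm.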

Streptococcus pneumoniae = experiment: Antibacterial activity against Streptococcus pneumoniae ATCC 49619 assessed as growth inhibition by CLSI broth microdilution method; type: functional
Pseudomonas aeruginosa = experiment: Antibacterial activity against ceftazidime, ciprofloxacin, cefepime, gentamycin, imipenem, meropenem, piperacillin/tazobactam-resistant Pseudomonas aeruginosa 63230 assessed as growth inhibition by CLSI broth microdilution method; type: functional; how it was run: as §1
Bacillus subtilis [5] = experiment: Induction of liaI promoter in Bacillus subtilis IS34 promoter at 64 ug/mL after 3 hrs by luciferase reporter gene assay; type: functional, organism-based
How it was run: (§3)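 Promoter–firefly luciferase fusions were built in B. subtilis IS34. Luminescence was read in a plate reader and expressed as percent of the untreated control. One representative experiment.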

Staphylococcus aureus [6] = experiment: Antibacterial activity against ceftazidime, clarithromycin, ciprofloxacin, clindamycin, doxycycline, erythromycin, methicillin, moxifloxacin, kanamycin, telithromycin, rifampicin, methicillin-resistant, vancomycin-intermediate Staphylococcus aureus subsp. aureus Mu50 assessed as growth inhibition by CLSI broth microdilution method; type: functional; how it was run: as §1
Bacillus subtilis [7] = experiment: Induction of yorB promoter in Bacillus subtilis IS34 after 3 hrs at 0.01 to 100 ug/ml by luciferase reporter gene assay; type: functional; how it was run: as §3
Enterococcus faecalis = experiment: Antibacterial activity against clarithromycin, erythromycin, moxifloxacin, telithromycin, vancomycin-resistant Enterococcus faecalis UW 2689 assessed as growth inhibition by CLSI broth microdilution method; type: functional; how it was run: as §1
Bacillus subtilis [8] = experiment: Induction of bmrC promoter in Bacillus subtilis IS34 promoter at 64 ug/mL after 3 hrs by luciferase reporter gene assay; type: functional, organism-based; how it was run: as §3
Staphylococcus aureus [9] = experiment: Antibacterial activity against Staphylococcus aureus ATCC 29213 assessed as growth inhibition by CLSI broth microdilution method; type: functional; how it was run: as §1
Bacillus subtilis [10] = experiment: Induction of helD promoter in Bacillus subtilis IS34 at 64 ug/mL after 3 hrs by luciferase reporter gene assay; type: functional, organism-based; how it was run: as §3
Bacillus subtilis [11] = experiment: Antibacterial activity against Bacillus subtilis subsp. subtilis str. 168 trpC2 assessed as concentration required for partial growth inhibition by CLSI broth microdilution method; type: functional
Enterococcus faecium = experiment: Antibacterial activity against clarithromycin, erythromycin, telithromycin, vancomycin-resistant Enterococcus faecium 6011 assessed as growth inhibition by CLSI broth microdilution method; type: functional; how it was run: as §1
Bacillus subtilis [12] = experiment: Antibacterial activity against Bacillus subtilis subsp. subtilis str. 168 trpC2 assessed as growth inhibition by CLSI broth microdilution method; type: functional
Staphylococcus aureus [13] = experiment: Antibacterial activity against Staphylococcus aureus ATCC 29213 assessed as concentration required for partial growth inhibition by CLSI broth microdilution method; type: functional
Streptococcus pyogenes = experiment: Antibacterial activity against doxycycline-intermediate Streptococcus pyogenes 014327 assessed as growth inhibition by CLSI broth microdilution method; type: functional
Escherichia coli [14] = experiment: Antibacterial activity against ciprofloxacin-resistant Escherichia coli WT-3-1 MB2 assessed as growth inhibition by CLSI broth microdilution method; type: functional; how it was run: as §1
Streptococcus agalactiae = experiment: Antibacterial activity against doxycycline-intermediate Streptococcus agalactiae 013761 assessed as growth inhibition by CLSI broth microdilution method; type: functional
Klebsiella pneumoniae = experiment: Antibacterial activity against doxycycline, kanamycin-resistant Klebsiella pneumoniae ATCC 27799 assessed as growth inhibition by CLSI broth microdilution method; type: functional; how it was run: as §1
Bacillus subtilis [15] = experiment: Antibacterial activity against Bacillus subtilis subsp. subtilis str. 168 trpC2 assessed as growth inhibition measured at 5 mins interval over 20 hrs by spectrophotometric analysis relative to control; type: functional, organism-based
How it was run: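 B. subtilis 168 trpC2 was grown in lysogeny broth, shaken, at 37 °C. Dilution and inoculum were as for broth microdilution. OD600 was read every 5 min over 20 h in untreated versus treated cultures.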

Staphylococcus aureus [16] = experiment: Antibacterial activity against Staphylococcus aureus subsp. aureus Mu50 assessed as growth inhibition measured at 5 mins interval over 20 hrs by spectrophotometric analysis relative to control; type: functional
How it was run: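 S. aureus Mu50 was grown in Mueller−Hinton broth at 37 °C with shaking between reads. Dilution and inoculum were as for broth microdilution, with compound at 0.031–64 μg/mL. OD600 was read at 5 min intervals over 20 h against an untreated control. Run in triplicate.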

Bacillus subtilis [17] = experiment: Induction of yorB promoter in Bacillus subtilis IS34 after 3 hrs by luciferase reporter gene assay relative to control; type: functional; how it was run: as §3
Staphylococcus aureus [18] = experiment: Antibacterial activity against amoxicillin, chloramphenicol, ciprofloxacin, clindamycin, erythromycin, fosmidomycin, gentamycin, kanamycin, nitrofurantoin, telithromycin, methicillin-resistant Staphylococcus aureus 25697 assessed as concentration required for partial growth inhibition by CLSI broth microdilution method; type: functional
Bacillus subtilis [19] = experiment: Antibacterial activity against Bacillus subtilis subsp. subtilis str. 168 trpC2 assessed as induction of SOS response-mediated DNA degradation at 0.125 ug/mL after 120 mins by DAPI staining-based fluorescence microscopic analysis; type: functional, organism-based
How it was run: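 B. subtilis 168 trpC2 was grown in lysogeny broth to OD600 0.1−0.3, then treated in plates at 37 °C with shaking. Aliquots were taken 30−180 min after addition and stained 60 s with DAPI (1 μg/mL stock). Cells were immobilized on 1% agarose slides and imaged by phase contrast and fluorescence. Performed twice.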

Bacillus subtilis [20] = experiment: Induction of yorB promoter in Bacillus subtilis IS34 after 3 hrs at 0.001 to 10 ug/ml by luciferase reporter gene assay; type: functional; how it was run: as §3

Row | SMILES | MIC (Staphylococcus aureus [1]) | IC50 (BALB/3T3) | IC50 (THP-1) | MIC (Escherichia coli [3]) | Activity (Bacillus subtilis [4]) | MIC (Streptococcus pneumoniae) | MIC (Pseudomonas aeruginosa) | Activity (Bacillus subtilis [5]) | MIC (Staphylococcus aureus [6]) | MIC (Enterococcus faecalis) | Activity (Bacillus subtilis [8]) | MIC (Staphylococcus aureus [9]) | Activity (Bacillus subtilis [10]) | MIC (Enterococcus faecium) | MIC (Bacillus subtilis [12]) | MIC (Streptococcus pyogenes) | MIC (Escherichia coli [14]) | MIC (Streptococcus agalactiae) | MIC (Klebsiella pneumoniae) | growth inhibition (GI) (Bacillus subtilis [15]) | further results
1 | Cc1cc(O)c2c(c1)C(=O)c1cc(O)cc(O)c1C2=O [EMODIN] | 2 µg/mL (≈ 7.4 µM) | 32 µg/mL (≈ 118 µM) | 32 µg/mL (≈ 118 µM) | > 64 µg/mL | inactive | 1 µg/mL (≈ 3.7 µM) | > 64 µg/mL | inactive | 4 µg/mL (≈ 14.8 µM) | 16 µg/mL (≈ 59.2 µM) | inactive | 4 µg/mL (≈ 14.8 µM) | inactive | > 64 µg/mL | 16 µg/mL (≈ 59.2 µM) | > 64 µg/mL | > 64 µg/mL | > 64 µg/mL | > 64 µg/mL |  | MIC (Staphylococcus aureus [2]): 2 µg/mL (≈ 7.4 µM); Activity (Bacillus subtilis [7]): inactive; MIC (Bacillus subtilis [11]): 8 µg/mL (≈ 29.6 µM); MIC (Staphylococcus aureus [13]): 2 µg/mL (≈ 7.4 µM)
2 | CO[C@@]12[C@H](COC(N)=O)C3=C(C(=O)C(C)=C(N)C3=O)N1C[C@@H]1N[C@@H]12 |  |  |  |  | Active |  |  |  |  |  |  |  |  |  |  |  |  |  |  |  | 
3 | COc1cc2cc3c(c(O)c2c(O)c1-c1c(O)cc2cc4c(c(O)c2c1O)C(=O)CC(C)(O)C4)C(=O)CC(C)(O)C3 (single isomer, unassigned; atropisomer) [FLAVOMANNIN C] | 32 µg/mL (≈ 57.1 µM) | > 32 µg/mL | > 32 µg/mL | > 64 µg/mL |  | > 64 µg/mL | > 64 µg/mL | inactive | 16 µg/mL (≈ 28.5 µM) | 32 µg/mL (≈ 57.1 µM) | inactive | 64 µg/mL (≈ 114 µM) | inactive | > 64 µg/mL | > 64 µg/mL | > 64 µg/mL | > 64 µg/mL | > 64 µg/mL | > 64 µg/mL | Active | Activity (Bacillus subtilis [7]): inactive; growth inhibition (GI) (Staphylococcus aureus [16]): Dose-dependent effect
4 | Cc1cc(O)c2c(c1)C(=O)c1cc(O)c(-c3c(O)cc4c(O)c5c(cc4c3O)CC(C)(O)CC5=O)c(O)c1C2=O (single isomer, unassigned; atropisomer) [Talaromannin B] | 16 µg/mL (≈ 29.5 µM) | > 32 µg/mL | > 32 µg/mL | > 64 µg/mL | Active | 32 µg/mL (≈ 59 µM) | > 64 µg/mL | inactive | 8 µg/mL (≈ 14.7 µM) | 64 µg/mL (≈ 118 µM) | inactive | 16 µg/mL (≈ 29.5 µM) | inactive | > 64 µg/mL | > 64 µg/mL | 32 µg/mL (≈ 59 µM) | > 64 µg/mL | 64 µg/mL (≈ 118 µM) | > 64 µg/mL | Active | Activity (Bacillus subtilis [17]): Active; MIC (Staphylococcus aureus [18]): 8 µg/mL (≈ 14.7 µM); concentration giving maximal yorB promoter induction (Bacillus subtilis [7]): 8 µg/mL; growth inhibition (GI) (Staphylococcus aureus [16]): Dose-dependent effect
5 | O=C(O)c1cn(C2CC2)c2cc(N3CCNCC3)c(F)cc2c1=O [CIPROFLOXACIN] |  |  |  |  | Active |  |  |  |  |  |  |  |  |  |  |  |  |  |  |  | Activity (Bacillus subtilis [19]): Active; fold change (FC) (Bacillus subtilis [20]): 20
6 | CC1(O)CC(=O)c2c(cc3cc(O)c(-c4c(O)cc5cc6c(c(O)c5c4O)C(=O)CC(C)(O)C6)c(O)c3c2O)C1 (single isomer, unassigned; atropisomer) [FLAVOMANNIN A] | 8 µg/mL (≈ 14.6 µM) | > 32 µg/mL | > 32 µg/mL | > 64 µg/mL |  | > 64 µg/mL | > 64 µg/mL | inactive | 16 µg/mL (≈ 29.3 µM) | > 64 µg/mL | inactive | 16 µg/mL (≈ 29.3 µM) | inactive | > 64 µg/mL | > 64 µg/mL | > 64 µg/mL | > 64 µg/mL | > 64 µg/mL | > 64 µg/mL | Active | Activity (Bacillus subtilis [17]): Active; fold change (FC) (Bacillus subtilis [4]): <2; Activity (Bacillus subtilis [7]): inactive; growth inhibition (GI) (Staphylococcus aureus [16]): Dose-dependent effect
7 | COc1cc2cc3c(c(O)c2c(O)c1-c1c(O)cc2c(O)c4c(cc2c1O)CC(C)(O)CC4=O)C(=O)CC(C)(O)C3 (single isomer, unassigned; atropisomer) [FLAVOMANNIN D] | 8 µg/mL (≈ 14.3 µM) | > 32 µg/mL | > 32 µg/mL | > 64 µg/mL | Active | 64 µg/mL (≈ 114 µM) | > 64 µg/mL | inactive | 8 µg/mL (≈ 14.3 µM) | 32 µg/mL (≈ 57.1 µM) | inactive | 8 µg/mL (≈ 14.3 µM) | inactive | > 64 µg/mL | 64 µg/mL (≈ 114 µM) | 64 µg/mL (≈ 114 µM) | > 64 µg/mL | > 64 µg/mL | > 64 µg/mL | Active | concentration giving maximal yorB promoter induction (Bacillus subtilis [7]): 2 µg/mL; growth inhibition (GI) (Staphylococcus aureus [16]): Dose-dependent effect
